Test [1] has as its target T1, Beta-secretase 1 (Homo sapiens, UniProt P56817). Nature of the test: Inhibition of recombinant human BACE-1 using SEVNLDAEFK as substrate at 10 uM after 90 mins by FRET assay.
The target in test [2] is T1, Beta-secretase 1. Nature of the test: Inhibition of recombinant human BACE-1 using SEVNLDAEFK as substrate at 50 uM after 90 mins by FRET assay.
The species entered for the next test is Cavia porcellus. Nature of the test: Antagonist activity at calcium channel albino guinea pig ileal longitudinal smooth muscle assessed as inhibition of KCl-induced contraction. In short, it runs like this:
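Fasted guinea-pig ileal longitudinal smooth muscle, 2 cm segments under 0.5 g resting tension, contracted with 40 mM KCl. Compounds were added cumulatively, and relaxation was expressed as percent of control. IC30 (30% relaxation) was read graphically from the curves.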

Test [3] addresses T1, Beta-secretase 1. Description: Inhibition of recombinant human BACE-1 using SEVNLDAEFK as substrate after 90 mins by FRET assay.

Each structure is given as a SMILES string. Peptide text beside a SMILES is read from it. * marks the point of attachment. X1 = C[C@H](NC[C@H](C)N*)C(=O)N[C@@H](CCC(=O)O)C(=O)N[C@@H](Cc1ccccc1)C(=O)O

From ChEMBL document CHEMBL2440001, “Design and synthesis of novel 3,5-bis-N-(aryl/heteroaryl) carbamoyl-4-aryl-1,4-dihydropyridines as small molecule BACE-1 inhibitors” (Bioorg Med Chem, 2013) come the findings set out here.

T1 sequence (P56817 whole entry): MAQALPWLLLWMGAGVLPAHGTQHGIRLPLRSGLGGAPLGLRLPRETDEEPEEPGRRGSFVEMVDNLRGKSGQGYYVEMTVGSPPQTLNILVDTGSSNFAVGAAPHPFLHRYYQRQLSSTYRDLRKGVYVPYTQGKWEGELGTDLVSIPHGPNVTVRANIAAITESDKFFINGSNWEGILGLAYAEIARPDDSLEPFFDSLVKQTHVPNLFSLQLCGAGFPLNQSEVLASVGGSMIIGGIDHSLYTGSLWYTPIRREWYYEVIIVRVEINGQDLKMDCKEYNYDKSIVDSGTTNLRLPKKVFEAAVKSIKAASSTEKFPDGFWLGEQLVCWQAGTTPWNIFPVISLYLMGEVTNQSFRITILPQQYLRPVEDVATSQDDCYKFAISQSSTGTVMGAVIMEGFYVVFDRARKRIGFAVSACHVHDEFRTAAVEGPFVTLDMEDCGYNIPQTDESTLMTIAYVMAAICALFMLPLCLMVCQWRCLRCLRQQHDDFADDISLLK

As a reminder, the inhibition is how much of the control response was suppressed. As for `CC1=C(C(=O)Nc2cc(C)on2)C(c2cccc([N+](=O)[O-])c2)C(C(=O)Nc2cc(C)on2)=C(C)N1`, at Beta-secretase 1 [1], the inhibition amounted to 11.6%.
Broadly, the IC50 is the concentration needed to halve the response being measured. In the case of `CC1=C(C(=O)Nc2nc3ccccc3s2)C(c2ccccc2[N+](=O)[O-])C(C(=O)Nc2nc3ccccc3s2)=C(C)N1`, the inhibition at Beta-secretase 1 [2] is 87.2%; on Beta-secretase 1 [1], 65.6%. The IC15 in the test filed under Cavia porcellus was found to be 6.47 ×10⁻⁷ M. Also, the IC50 at Beta-secretase 1 [3] was determined as 4.27 µM.
Taken in the same sequence, the figures for `CC1=C(C(=O)Nc2nc(C)cs2)C(c2ccco2)C(C(=O)Nc2nc(C)cs2)=C(C)N1` were 95.1%, 66.4%, 2.26 µM and 6.78 µM.
For the compound `CC(C)C[C@H](NC(=O)[C@H](CC(N)=O)NC(=O)[C@@H](NC(=O)[C@@H](N)CCC(=O)O)C(C)C)C(=O)N[C@@H](C)CN[C@@H](C)C(=O)N[C@@H](CCC(=O)O)C(=O)N[C@@H](Cc1ccccc1)C(=O)O` (H-EVNL-X1), the IC50 at Beta-secretase 1 [3] was determined as 0.003 µM.
`CC1=C(C(=O)Nc2cc(C)on2)C(c2ccc([N+](=O)[O-])cc2)C(C(=O)Nc2cc(C)on2)=C(C)N1`: the values for the inhibition at Beta-secretase 1 [2] and on Beta-secretase 1 [1] were 43% and 23.5%, respectively.
In the case of `CC1=C(C(=O)Nc2nc3ccccc3s2)C(c2cccc([N+](=O)[O-])c2)C(C(=O)Nc2nc3ccccc3s2)=C(C)N1`, the results for the inhibition at Beta-secretase 1 [2] and on Beta-secretase 1 [1] were 56.2% and 49.4%, respectively.
The like results for `CC1=C(C(=O)Nc2nccs2)C(c2ccc([N+](=O)[O-])cc2)C(C(=O)Nc2nccs2)=C(C)N1` were, in that order, 46.8% and 28.1%.
In the case of `CC1=C(C(=O)Nc2nc3ccccc3s2)C(c2ccccc2)C(C(=O)Nc2nc3ccccc3s2)=C(C)N1`, the inhibition on Beta-secretase 1 [1] was 44.9%.
As to `CC1=C(C(=O)Nc2nc3ccccc3s2)C(c2ccc([N+](=O)[O-])cc2)C(C(=O)Nc2nc3ccccc3s2)=C(C)N1`, the inhibition was 90.8% on Beta-secretase 1 [2] and 49.8% at Beta-secretase 1 [1].
Taken in the same sequence, the figures for `CC1=C(C(=O)Nc2nc(C)cs2)C(c2cccc([N+](=O)[O-])c2)C(C(=O)Nc2nc(C)cs2)=C(C)N1` were 70.4% and 34.8%.
Turning to `CC1=C(C(=O)Nc2nc(C)cs2)C(c2ccc([N+](=O)[O-])cc2)C(C(=O)Nc2nc(C)cs2)=C(C)N1`, the figures for the inhibition at Beta-secretase 1 [2] and on Beta-secretase 1 [1] were 88% and 77.2%, respectively. In addition, the IC15 in the test filed under Cavia porcellus stood at 4.63 µM. On Beta-secretase 1 [3], the IC50 came to 4.21 µM.
As to `CC1=C(C(=O)Nc2cc(C)on2)C(c2ccccc2[N+](=O)[O-])C(C(=O)Nc2cc(C)on2)=C(C)N1`, the inhibition at Beta-secretase 1 [2] is 54%; on Beta-secretase 1 [1], 12.7%.
The IC30 is the point of the concentration-response curve where the effect stands at 30%. For `COC(=O)C1=C(C)NC(C)=C(C(=O)OC)C1c1ccccc1[N+](=O)[O-]`, in the test filed under Cavia porcellus, the IC15 was found to be 0.00202 µM and the IC30 was found to be 9.27 nM.
`CC1=C(C(=O)Nc2nc(C)cs2)C(c2ccccc2[N+](=O)[O-])C(C(=O)Nc2nc(C)cs2)=C(C)N1`: the inhibition on Beta-secretase 1 [2] is 95%; at Beta-secretase 1 [1] it was 69.4%. For the same compound, the IC15 in the test listed under Cavia porcellus stood at 1.82 µM. Besides, on Beta-secretase 1 [3], the IC50 worked out at 4.66 µM.
As to `CCOc1ccc2nc(NC(=O)C3=C(C)NC(C)=C(C(=O)Nc4nc5ccc(OCC)cc5s4)C3c3cccc([N+](=O)[O-])c3)sc2c1`, the inhibition on Beta-secretase 1 [2] turned out to be 94%; on Beta-secretase 1 [1], 49.1%.
Taken in the same sequence, the figures for `COc1ccc(C2C(C(=O)Nc3nc(C)cs3)=C(C)NC(C)=C2C(=O)Nc2nc(C)cs2)cc1` were 86.3% and 44.4%.
Taken in the same sequence, the figures for `CC1=C(C(=O)Nc2cc(C)on2)C(c2ccc[nH]2)C(C(=O)Nc2cc(C)on2)=C(C)N1` were 57.4% and 24.1%.
